In ChEMBL document CHEMBL1123566, “Synthesis and cardiac electrophysiological activity of 2- and 3-[(substituted phenyl)alkyl]quinuclidines. Structure-activity relationships” (1987):
Where “and” joins values, the source holds several entries; their conditions need not be identical. Identical values can stand only once.

How the values were obtained:
[1] = species on record: Canis familiaris; experiment: In vitro electrophysiological activity in canine cardiac occurred is 30 uM.; format: functional, Canis lupus familiaris, Heart
[2] = species on record: Canis familiaris; experiment: In vitro electrophysiological evaluation in canine cardiac ventricular muscle reported as % change for the functional refractory period (FRP) at 10 uM at concentration range of 0.1-100 uM; design: species or system Canis lupus familiaris, Muscle tissue
In short: (§1)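 Canine right ventricle and papillary muscle strips in oxygenated Tyrode's solution, fitted with stimulating and recording electrodes. The extra-stimulus conduction-interval method was adapted for in vitro use. FRP and CT were read from a conduction-interval curve before and after various compound concentrations, and expressed as percent change from control. Compounds were taken from 10 mM deionized-water stock into Tyrode's. Each strip was used once as its own control.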

[3] = species on record: Canis familiaris; experiment: In vitro electrophysiological evaluation in canine cardiac ventricular muscle reported as maximum % change for functional refractory period (FRP) at 0.1-100 uM concentration range; concentration at which it occurred is 10 uM.; design: species or system Canis lupus familiaris, Muscle tissue; in short: as §1
[4] = species on record: Canis familiaris; experiment: In vitro electrophysiological evaluation in canine cardiac Purkinje fibres reported as % change for action potential duration at a concentration of 10 uM; format: functional, Canis lupus familiaris, Purkinje fiber
In short: (§2)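 Canine cardiac Purkinje fibres, intracellular microelectrode recording, paced at a basic cycle length of 1 s. APD95 and Vmax read simultaneously. Compound: 10 mM stock in deionized water, diluted into Tyrode's solution, tested over the stated concentration range. Each fibre used once as its own control. Result is % change from control, given at 10 µM or as the maximum with its concentration. M = <10% decrease or an increase in Vmax.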

[5] = tested on: Canis familiaris; experiment: Conduction time was determined by intraduodenal administration of two dosages of 30 mg/kg (high dose) of compound in anesthetized dogs. Value was reported for experiment 2; format: functional, Canis lupus familiaris
In short: (§3)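 Anesthetized dogs given the compound intraduodenally, generally as two doses with the second a cumulative total (low/high). FRP and CT measured at 15, 30 and 45 min after dosing. HR and BP taken during nonpacing intervals. Values are percent change from control per animal. Activity criterion is FRP or CT prolonged ≥12%. Vehicle: 5% dextrose in water/tragacanth.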

[6] = tested on: Canis familiaris; experiment: Heart rate was determined by intraduodenal administration of two dosages of 10 mg/kg (low dose) of compound in anesthetized dogs. Value was reported for experiment 1; format: functional, Canis lupus familiaris; in short: as §3
[7] = tested on: Canis familiaris; experiment: Conduction time was determined by intraduodenal administration of two dosages of 30 mg/kg (high dose)of compound in anesthetized dogs. Value was reported for experiment 1; format: functional, Canis lupus familiaris; in short: as §3
[8] = tested on: Canis familiaris; experiment: Left ventricular refractory period was determined by intraduodenal administration of two dosages of 10 mg/kg (low dose) of compound in anesthetized dogs. Value was reported for experiment 1; format: functional, Canis lupus familiaris, Cardiac ventricle
In short: (§4)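 Anesthetized dogs, usually given two intraduodenal doses, with the second dose cumulative (low/high). Left ventricular FRP and CT were determined at 15, 30 and 45 min after dosing. HR and BP were measured during nonpacing intervals. Values are % change from control at low/high dose, for individual animals. The vehicle-stability set used 5% dextrose in water/tragacanth (n = 8).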

[9] = tested on: Canis familiaris; experiment: Mean arterial blood pressure was determined by intraduodenal administration of two dosages of 30 mg/kg (high dose)of compound in anesthetized dogs. Value was reported for experiment 1; format: functional, Canis lupus familiaris; in short: as §4
[10] = species on record: Canis familiaris; experiment: In vitro electrophysiological evaluation in canine cardiac ventricular muscle reported as maximum % change for functional refractory period (FRP) at 0.1-100 uM concentration range; concentration at which it occurred is 100 uM.; design: species or system Canis lupus familiaris, Muscle tissue; in short: as §1
[11] = species on record: Canis familiaris; experiment: In vitro electrophysiological evaluation in canine cardiac occurred is 30 uM.; format: functional; settings: Canis lupus familiaris; Heart
[12] = tested on: Canis familiaris; experiment: Mean arterial blood pressure was determined by intraduodenal administration of two dosages of 10 mg/kg (low dose) of compound in anesthetized dogs. Value was reported for experiment 1; format: functional, Canis lupus familiaris; in short: as §4
[13] = tested on: Canis familiaris; experiment: Conduction time was determined by intraduodenal administration of two dosages of 10 mg/kg (low dose) of compound in anesthetized dogs. Value was reported for experiment 1; format: functional, Canis lupus familiaris; in short: as §3
[14] = species on record: Canis familiaris; experiment: In vitro electrophysiological evaluation in canine cardiac Purkinje fibres reported as percent change Vmax at 10 uM at concentration range of 0.1-30 uM; format: functional; settings: Canis lupus familiaris, Purkinje fiber; in short: as §2
[15] = tested on: Canis familiaris; experiment: Left ventricular refractory period was determined by intraduodenal administration of two dosages of 10 mg/kg (low dose) of compound in anesthetized dogs. Value was reported for experiment 2; format: functional, Canis lupus familiaris, Cardiac ventricle; in short: as §4
[16] = tested on: Canis familiaris; experiment: Mean arterial blood pressure was determined by intraduodenal administration of two dosages of 30 mg/kg(high dose) of compound in anesthetized dogs. Value was reported for experiment 2; format: functional, Canis lupus familiaris; in short: as §4
[17] = tested on: Canis familiaris; experiment: Mean arterial blood pressure was determined by intraduodenal administration of two dosages of 10 mg/kg (low dose) of compound in anesthetized dogs. Value was reported for experiment 2; format: functional, Canis lupus familiaris; in short: as §4
[18] = species on record: Canis familiaris; experiment: In vitro electrophysiological activity in canine cardiac occurred is 100 uM.; format: functional, Canis lupus familiaris, Heart
[19] = species on record: Canis familiaris; experiment: (§5) In vitro electrophysiological evaluation in canine cardiac occurred is 100 uM.; format: functional; settings: Canis lupus familiaris; Heart
[20] = species on record: Canis familiaris; experiment: In vitro electrophysiological evaluation in canine cardiac Purkinje fibres reported as percent change Vmax at 10 uM at concentration range of 0.1-100 uM; format: functional; settings: Canis lupus familiaris, Purkinje fiber
In short: (§6)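 Canine cardiac Purkinje fibers, intracellular recording, paced at a basic cycle length of 1 s. APD95 and Vmax are recorded together across cumulative concentrations. Compound is a 10 mM aqueous stock diluted into Tyrode's solution. Each fiber is used once as its own control. Readouts are percent change from control at 10 μM, and the maximum change with the concentration where it occurred.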

[21] = tested on: Canis familiaris; experiment: Heart rate was determined by intraduodenal administration of two dosages of 30 mg/kg (high dose) of compound in anesthetized dogs. Value was reported for experiment 2; format: functional, Canis lupus familiaris; in short: as §3
[22] = tested on: Canis familiaris; experiment: Left ventricular refractory period was determined by intraduodenal administration of two dosages of 30 mg/kg (high dose)of compound in anesthetized dogs. Value was reported for experiment 2; format: functional, Canis lupus familiaris, Cardiac ventricle; in short: as §4
[23] = species on record: Canis familiaris; experiment: In vitro electrophysiological evaluation in canine cardiac Purkinje fibres reported as % change for action potential duration at 10 uM at 5-50 uM concentration range; format: functional, Canis lupus familiaris, Purkinje fiber; in short: as §6
[24] = species on record: Canis familiaris; experiment: In vitro electrophysiological activity in canine cardiac occurred is 50 uM.; format: functional, Canis lupus familiaris, Heart
[25] = tested on: Canis familiaris; experiment: Heart rate was determined by intraduodenal administration of two dosages of 30 mg/kg (high dose)of compound in anesthetized dogs. Value was reported for experiment 1; format: functional, Canis lupus familiaris; in short: as §3
[26] = tested on: Canis familiaris; experiment: Conduction time was determined by intraduodenal administration of two dosages of 10 mg/kg (low dose) of compound in anesthetized dogs. Value was reported for experiment 2; format: functional, Canis lupus familiaris
In short: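 Anesthetized dogs; compound given intraduodenally, generally as two doses, the second a cumulative (high) dose. LV functional refractory period and conduction time measured 15, 30 and 45 min after dosing; heart rate and blood pressure measured during nonpacing intervals. Values are % change from control, given per individual animal. Active if FRP or CT prolonged by ≥12%.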

[27] = tested on: Canis familiaris; experiment: Left ventricular refractory period was determined by intraduodenal administration of two dosages(high dose) of 30 mg/kg of compound in anesthetized dogs. Value was reported for experiment 1; format: functional, Canis lupus familiaris, Cardiac ventricle; in short: as §4
[28] = species on record: Canis familiaris; experiment: In vitro electrophysiological evaluation in canine cardiac Purkinje fibres reported as percent change Vmax at 10 uM at concentration range of 5-50 uM; format: functional; settings: Canis lupus familiaris, Purkinje fiber; in short: as §6
[29] = species on record: Canis familiaris; experiment: as §5; format: functional; settings: Canis lupus familiaris; Heart
[30] = tested on: Canis familiaris; experiment: Heart rate was determined by intraduodenal administration of two dosages of 10 mg/kg (low dose) of compound in anesthetized dogs. Value was reported for experiment 2; format: functional, Canis lupus familiaris; in short: as §3
[31] = species on record: Canis familiaris; experiment: In vitro electrophysiological evaluation in canine cardiac Purkinje fibres reported as % change for action potential duration at 10 uM at 0.1-30 uM concentration range; format: functional, Canis lupus familiaris, Purkinje fiber; in short: as §2
[32] = species on record: Canis familiaris; experiment: In vitro electrophysiological evaluation in canine cardiac ventricular muscle reported as % change for conduction time(CT) at 10 uM at 0.1-100 uM concentration range; format: functional, Canis lupus familiaris, Muscle tissue
In short: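 Canine right ventricular/papillary muscle strips in oxygenated Tyrode's, extracellular extra-stimulus conduction-interval method. FRP and CT are read from conduction-interval curves before and during rising concentrations. Compound is a 10 mM aqueous stock diluted into Tyrode's. Each strip is used once as its own control. Readouts are percent change from control at 10 μM, plus the maximum change with its concentration.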

[33] = species on record: Canis familiaris; experiment: In vitro electrophysiological evaluation in canine cardiac Purkinje fibres reported as maximum percent change Vmax concentration range of 0.1-100 uM; Minimal (<10% decrease or increase in V max).; format: functional; settings: Canis lupus familiaris; Purkinje fiber; in short: as §2
[34] = species on record: Canis familiaris; experiment: In vitro electrophysiological evaluation in canine cardiac ventricular muscle reported as maximum % change for conduction time(CT) at 0.1-100 uM concentration range; concentration at which it occurred is 100 uM.; format: functional, Canis lupus familiaris, Muscle tissue
[35] = species on record: Canis familiaris; experiment: In vitro electrophysiological evaluation in canine cardiac Purkinje fibres reported as percent change Vmax at 10 uM at concentration range of 1-100 uM; format: functional; settings: Canis lupus familiaris, Purkinje fiber; in short: as §2
[36] = species on record: Canis familiaris; experiment: (§7) In vitro electrophysiological activity in canine cardiac occurred is 100 uM; format: functional, Canis lupus familiaris, Heart
[37] = species on record: Canis familiaris; experiment: as §7; format: functional, Canis lupus familiaris, Heart; remark: listed apart in the source
[38] = species on record: Canis familiaris; experiment: In vitro electrophysiological evaluation in canine cardiac occurred is 100 uM; format: functional; settings: Canis lupus familiaris; Heart
[39] = species on record: Canis familiaris; experiment: In vitro electrophysiological evaluation in canine cardiac Purkinje fibres reported as % change for action potential duration at 10 uM at 1-100 uM concentration range; format: functional, Canis lupus familiaris, Purkinje fiber; in short: as §2
[40] = species on record: Canis familiaris; experiment: In vitro electrophysiological evaluation in canine cardiac Purkinje fibres reported as percent change Vmax at 10 uM at concentration range of 0.1-100 uM; Minimal (<10% decrease or increase in V max).; format: functional, organism-based; settings: Canis lupus familiaris, Purkinje fiber; in short: as §2

C=C[C@H]1CN2CC[C@H]1C[C@@H]2[C@@H](O)c1ccnc2ccc(OC)cc12 [QUINIDINE]
APD95 [1]: -39% | FRP [2]: 21% [middle of 4 runs] | FRP [3]: 22% | APD95 [4]: -9% | CT [5]: 38% | HR [6]: -22% | CT [7]: 51% | LV FRP [8]: 13% | Mean blood pressure [9]: -4% | FRP [10]: 27% and 24% and 46% | Vmax [11]: -19% | Mean blood pressure [12]: 2% | CT [13]: 7% | Vmax [14]: < 10% | LV FRP [15]: 16% | Mean blood pressure [16]: 15% | Mean blood pressure [17]: -7% | APD95 [18]: -24% | Vmax [19]: -53% | Vmax [20]: -10% | HR [21]: -39% | LV FRP [22]: 28% | APD95 [23]: -9% | APD95 [24]: -19% | HR [25]: -42% | CT [26]: 10% | LV FRP [27]: 20% | Vmax [28]: -11% | Vmax [29]: -40% | HR [30]: -18% | APD95 [31]: -21% | CT [32]: 17% and 11% and <10%

Cl.O=C(CCC1C(=O)C2CCN1CC2)c1ccccc1 (stereo not drawn)
FRP [2]: 12% | Vmax [33]: < 10% | FRP [3]: 12% | APD95 [4]: -3% | CT [34]: 17% | Vmax [35]: -36% | APD95 [36]: -14% | APD95 [37]: -16% | Vmax [38]: -52% | APD95 [39]: -1% | Vmax [40]: < 10%
